Assay results reported in ChEMBL document CHEMBL4308915, “Synthesis of novel pyrazoline derivatives and the evaluation of death mechanisms involved in their antileukemic activity” (Bioorg Med Chem, 2019).
Calls of active or inactive are those of the source. The calls are words filed in the database; no cut-off is given here.

Key:
[1] = tested on: K562; test: Cytotoxicity against human K562 cells assessed as reduction in cell viability after 24 hrs by MTT assay; type: functional, cell-based; conditions: K562, 24 h
Method in brief: (§1)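 MTT viability after 24 h exposure. Cells seeded at 5x10^4 per well and tested at 1-100 µM. Optical density of untreated cells set as 100% viable. IC50 derived by curve fitting. PBMC from healthy non-smoking volunteers, isolated by Ficoll-Hypaque.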

[2] = tested on: Jurkat; test: Cytotoxicity against human Jurkat cells assessed as reduction in cell viability after 24 hrs by MTT assay; type: functional, cell-based; method in brief: as §1
[3] = tested on: B16-F10; test: Cytotoxicity against mouse B16F10 cells assessed as reduction in cell viability after 24 hrs by MTT assay; type: functional, cell-based; conditions: B16-F10, 24 h; method in brief: as §1
[4] = tested on: PBMC; test: Cytotoxicity against human PBMC assessed as reduction in cell viability after 24 hrs by MTT assay; type: cell-based
[5] = tested on: K562; test: Cytotoxicity against human K562 cells assessed as reduction in cell viability after 48 hrs by MTT assay; type: functional, cell-based; conditions: K562, 48 h
[6] = tested on: Jurkat; test: Cytotoxicity against human Jurkat cells assessed as reduction in cell viability after 48 hrs by MTT assay; type: functional, cell-based
[7] = tested on: Daudi; test: Cytotoxicity against human Daudi cells assessed as reduction in cell viability after 48 hrs by MTT assay; type: functional, cell-based
[8] = tested on: PBMC; test: Cytotoxicity against human PBMC assessed as reduction in cell viability after 48 hrs by MTT assay; type: cell-based
[9] = tested on: K562; test: Cytotoxicity against human K562 cells assessed as reduction in cell viability after 72 hrs by MTT assay; type: functional, cell-based; conditions: K562, 72 h
[10] = tested on: Jurkat; test: Cytotoxicity against human Jurkat cells assessed as reduction in cell viability after 72 hrs by MTT assay; type: functional, cell-based
[11] = tested on: Daudi; test: Cytotoxicity against human Daudi cells assessed as reduction in cell viability after 72 hrs by MTT assay; type: functional, cell-based
[12] = tested on: B16-F10; test: Cytotoxicity against mouse B16F10 cells assessed as reduction in cell viability after 72 hrs by MTT assay; type: functional, cell-based; conditions: B16-F10, 72 h
[13] = Selectivity index, ratio of IC50 for human PBMC to IC50 for human K562 cells after 24 hrs; type: toxicity; conditions: PBMC versus K562 cells, read-out: Ratio IC50
Method in brief: (§2)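 MTT viability after 24 h exposure to 1-100µM; untreated control OD taken as 100%. IC50 by curve fitting in each line and in PBMC from six healthy donors (Ficoll-Hypaque). SI = IC50 PBMC / IC50 tumor line; SI ≥5 high, 2–5 moderate, <2 low.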

[14] = Selectivity index, ratio of IC50 for human PBMC to IC50 for human Jurkat cells after 24 hrs; type: toxicity; conditions: PBMC versus Jurkat cells, read-out: Ratio IC50; method in brief: as §2
[15] = Selectivity index, ratio of IC50 for human PBMC to IC50 for human Daudi cells after 24 hrs; method in brief: as §2
[16] = Hemolytic activity in human RBC at 1 time IC50 relative to control; type: ADME, cell-based, Erythrocyte; conditions: red blood cells (erythrocytes), read-out: Activity
Method in brief: (§3)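 RBC from healthy non-smoking volunteers incubated with increasing concentrations of the selected pyrazolines. Saline served as the 0% lysis control and distilled water as the 100% lysis control. Percent hemolysis calculated relative to these controls.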

[17] = Hemolytic activity in human RBC at 2 times IC50 relative to control; type: ADME, cell-based, Erythrocyte; conditions: red blood cells (erythrocytes), read-out: Activity; method in brief: as §3
[18] = Hemolytic activity in human RBC at 3 times IC50 relative to control; type: ADME, cell-based, Erythrocyte; conditions: red blood cells (erythrocytes), read-out: Activity; method in brief: as §3
[19] = Hemolytic activity in human RBC at 12 times IC50 relative to control; type: ADME, cell-based, Erythrocyte; conditions: red blood cells (erythrocytes), read-out: Activity; method in brief: as §3
[20] = tested on: K562; test: Cell cycle arrest in human K562 cells assessed as increase in accumulation at G0/G1 phase at 32 uM after 12 hrs by propidium iodide/RNAse staining based flow cytometric analysis relative to control; type: functional
[21] = tested on: K562; test: Antiproliferative activity against human K562 cells assessed as reduction in KI-67 expression at 32 uM after 12 hrs by flow cytometric analysis; type: functional, cell-based
[22] = tested on: K562; test: Induction of apoptosis in human K562 cells assessed as increase in membrane blebbing at 32 uM by acridine orange/ethidium bromide staining-based fluorescence microscopic analysis; type: functional, cell-based
[23] = tested on: K562; test: Induction of apoptosis in human K562 cells assessed as increase in chromatin condensation at 32 uM by acridine orange/ethidium bromide staining-based fluorescence microscopic analysis; type: functional, cell-based
[24] = tested on: K562; test: Induction of apoptosis in human K562 cells assessed as increase in loss of membrane integrity at 32 uM by acridine orange/ethidium bromide staining-based fluorescence microscopic analysis; type: functional, cell-based
[25] = tested on: Jurkat; test: Induction of apoptosis in human Jurkat cells assessed as increase in chromatin condensation at 30.08 uM by acridine orange/ethidium bromide staining-based fluorescence microscopic analysis; type: functional, cell-based
[26] = tested on: Jurkat; test: Induction of apoptosis in human Jurkat cells assessed as increase in loss of membrane integrity at 30.08 uM by acridine orange/ethidium bromide staining-based fluorescence microscopic analysis; type: functional, cell-based
[27] = tested on: Jurkat; test: Induction of apoptosis in human Jurkat cells at 30.08 uM after 12 hrs by Annexin-V FITC staining-based flow cytometry relative to control; type: functional
[28] = tested on: Jurkat; test: Induction of DNA fragmentation in human Jurkat cells assessed as increase in ladder formation at 30.08 uM after 12 hrs by ethidium bromide staining based agarose gel electrophoresis method; type: functional, cell-based
[29] = tested on: K562; test: Induction of apoptosis in human K562 cells assessed as increase in Bax expression at 32 uM after 12 hrs by flow cytometric analysis relative to control; type: functional
[30] = tested on: Jurkat; test: Induction of apoptosis in human Jurkat cells assessed as increase in Bax expression at 30.08 uM after 12 hrs by flow cytometric analysis relative to control; type: functional
[31] = tested on: K562; test: Induction of apoptosis in human K562 cells assessed as reduction in cells with intact mitochondrial membrane potential at 32 uM after 12 hrs by flow cytometric analysis relative to control; type: functional; parameters: scale not given: the % may be the effect or the level left
[32] = tested on: Jurkat; test: Induction of apoptosis in human Jurkat cells assessed reduction in cells with intact mitochondrial membrane potential at 30.08 uM after 12 hrs by flow cytometric analysis relative to control; type: functional; parameters: scale not given: the % may be the effect or the level left
[33] = tested on: Jurkat; test: Induction of apoptosis in human Jurkat cells assessed as decrease in survivin level at 30.08 uM after 12 hrs by flow cytometric analysis relative to control; type: functional
[34] = tested on: Jurkat; test: Induction of apoptosis in human Jurkat cells assessed as increase in AIF release at 30.08 uM after 12 hrs by flow cytometric analysis relative to control; type: functional
[35] = tested on: K562; test: Induction of apoptosis in human K562 cells assessed as increase in caspase-3 expression at 32 uM after 12 hrs by flow cytometric analysis relative to control; type: functional
[36] = (§4) Cytotoxicity against acute leukemia patient-derived bone marrow cells assessed as reduction in cell viability after 24 hrs; type: functional, cell-based; conditions: Homo sapiens
Method in brief: (§5)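 Mononuclear cells from acute leukemia patient samples (peripheral blood or bone marrow, taken before first treatment at diagnosis or relapse) isolated by Ficoll-Hypaque.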

[37] = organism: Homo sapiens; test: as §4; type: functional, cell-based; method in brief: as §5
[38] = tested on: Jurkat (human); test: Induction of apoptosis in human Jurkat cells assessed as increase in AIF release at 30.08 uM after 12 hrs by flow cytometric analysis relative to control
[39] = tested on: Jurkat; test: Induction of apoptosis in human Jurkat cells assessed as decrease in Bcl2 expression at 30.08 uM after 12 hrs by flow cytometric analysis relative to control; parameters: scale not given: the % may be the effect or the level left

COc1cc(C2=NN(C(C)=O)C(c3ccc(Br)cc3)C2)cc(OC)c1OC (centres undefined)
IC50 [1]: 32 µM
IC50 [2]: 30.8 µM
IC50 [3]: 98.7 µM
IC50 [4]: 340 µM
IC50 [5]: 16.2 µM
IC50 [6]: 17.2 µM
IC50 [7]: 34.8 µM
IC50 [8]: 287 µM
IC50 [9]: 15.1 µM
IC50 [10]: 15.6 µM
IC50 [11]: 33 µM
IC50 [12]: 62.5 µM
selectivity ratio at 24 h [13]: 11
selectivity ratio at 24 h [14]: 10.6
Ratio IC50 [15]: 6.8
hemolysis at 1 times IC50 [16]: 0.9%
hemolysis at 2 times IC50 [17]: 1.3%
hemolysis at 3 times IC50 [18]: 1.6%
hemolysis at 12 times IC50 [19]: 12.9%
Activity [20]: 8%
Activity [21]: Active
Activity [22]: Active
Activity [23]: Active
Activity [24]: Active
Activity [25]: Active
Activity [26]: Active
Activity [27]: 24.6%
Activity [28]: Active
Activity [29]: 15.8%
Activity [30]: 101.4%
Activity [31]: 25.3%
Activity [32]: 32.9%
Activity [33]: 10.7%
Activity [34]: 33.2%
Activity [35]: 20%
IC50 [36]: 31 to 98.2 µM
Activity [37]: Dose-dependent effect
Activity [38]: 33.2%
Activity [39]: 12.9%
